Test results published in ChEMBL document CHEMBL1149911, “Design and synthesis of peripherally restricted transient receptor potential vanilloid 1 (TRPV1) antagonists” (J Med Chem, 2008).

Legend:
[1] = Ratio of drug level in brain to plasma in Sprague-Dawley rat at 5 mg/kg, iv; type: ADME, organism-based; set-up: dose 5 mg/kg, route intravenous
Method in brief: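 Male Sprague-Dawley rats received a single iv dose of 5 mg/kg as a solution in DMSO (n = 3). Plasma and nonperfused whole brain were collected 30 min after dosing. Total compound concentration was measured by HPLC and expressed as a brain-to-plasma ratio.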

Rattus norvegicus [2] = test: Inhibition of capsaicin-induced flinching in Sprague-Dawley rat at 3 mg/kg, po administered 1 hr before capsaicin challenge; type: functional
Method in brief: (§1)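 Rats received the test compound orally, then capsaicin. In vivo on-target activity was scored as percent inhibition of the capsaicin-evoked flinching response.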

[3] = target: T1, Transient receptor potential cation channel subfamily V member 1 (Rattus norvegicus, UniProt O35433); test: Antagonist activity at rat TRPV1 expressed in CHO cells assessed as inhibition of capsaicin-induced calcium influx; type: functional, cell-based
Method in brief: (§2)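 CHO cells stably expressing rat TRPV1. Uptake of 45Ca2+ was triggered by capsaicin (500 nM) or by acid (pH 5), and test compounds were run over a concentration range. IC50 values are the mean ± SEM of at least two experiments, with triplicate wells at each concentration.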

[4] = target: T1, Transient receptor potential cation channel subfamily V member 1; test: Antagonist activity at rat TRPV1 expressed in CHO cells assessed as inhibition of pH 5 acid-induced calcium influx; type: functional, cell-based; method in brief: as §2
[5] = Drug level in blood of Sprague-Dawley rat with capsaicin-induced flinching at 3 mg/kg, po administered 1 hr before capsaicin challenge; type: ADME, organism-based; set-up: dose 3 mg/kg, route oral; conditions: read-out: Drug uptake
Blood [6] = test: Drug level in blood of Sprague-Dawley rat telemetry model at 10 mg/kg, po; type: ADME, organism-based; set-up: dose 10 mg/kg, route oral; conditions: in vivo
Rattus norvegicus [7] = test: Inhibition of capsaicin-induced flinching in Sprague-Dawley rat at 10 mg/kg, po administered 1 hr before capsaicin challenge; type: functional; method in brief: as §1
[8] = Drug level in blood of Sprague-Dawley rat with capsaicin-induced flinching at 10 mg/kg, po administered 1 hr before capsaicin challenge; type: ADME, organism-based; set-up: dose 10 mg/kg, route oral; conditions: read-out: Drug uptake
Rattus norvegicus [9] = test: Toxicity assessed as increase in body core temperature in Sprague-Dawley rat at 10 mg/kg, po by radiotelemetry relative to control; type: organism-based; set-up: dose 10 mg/kg, route oral; conditions: in vivo
Rattus norvegicus [10] = test: Inhibition of capsaicin-induced flinching in Sprague-Dawley rat at 1 mg/kg, po administered 1 hr before capsaicin challenge; type: functional; method in brief: as §1
Blood [11] = test: Drug level in blood of Sprague-Dawley rat telemetry model at 3 mg/kg, po; type: ADME, organism-based; set-up: dose 3 mg/kg, route oral; conditions: in vivo
[12] = Drug level in blood of Sprague-Dawley rat with capsaicin-induced flinching at 1 mg/kg, po administered 1 hr before capsaicin challenge; type: ADME, organism-based; set-up: dose 1 mg/kg, route oral; conditions: read-out: Drug uptake
Rattus norvegicus [13] = test: Toxicity assessed as increase in body core temperature in Sprague-Dawley rat at 3 mg/kg, po by radiotelemetry relative to control; type: organism-based; set-up: dose 3 mg/kg, route oral; conditions: in vivo
[14] = Drug level in blood of Sprague-Dawley rat with capsaicin-induced flinching at 0.3 mg/kg, po administered 1 hr before capsaicin challenge; type: ADME, organism-based; set-up: dose 0.3 mg/kg, route oral; conditions: read-out: Drug uptake
Rattus norvegicus [15] = test: Inhibition of capsaicin-induced flinching in Sprague-Dawley rat at 0.3 mg/kg, po administered 1 hr before capsaicin challenge; type: functional; method in brief: as §1
Rattus norvegicus [16] = test: Toxicity assessed as increase in body core temperature in Sprague-Dawley rat at 1 mg/kg, po by radiotelemetry relative to control; type: organism-based; set-up: dose 1 mg/kg, route oral; conditions: in vivo
Blood [17] = test: Drug level in blood of Sprague-Dawley rat telemetry model at 1 mg/kg, po; type: ADME, organism-based; set-up: dose 1 mg/kg, route oral; conditions: in vivo
[18] = target: T2, Transient receptor potential cation channel subfamily V member 1 (Homo sapiens, UniProt Q8NER1); test: Antagonist activity at human TRPV1 assessed as inhibition of low pH-induced calcium influx; type: functional
[19] = target: T2, Transient receptor potential cation channel subfamily V member 1; test: Antagonist activity at human TRPV1 assessed as inhibition of capsaicin-induced calcium influx; type: functional
Rattus norvegicus [20] = test: Inhibition of capsaicin-induced flinching in po dosed rat; type: functional, organism-based; method in brief: as §1
Rattus norvegicus [21] = test: Toxicity assessed as increase in body temperature in Sprague-Dawley rat at 0.1 to 3 mg/kg, po after 60 mins; type: organism-based; set-up: dose 0.1-3 mg/kg, route oral; conditions: in vivo, 1 h
Method in brief: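 Rodents were dosed orally at 0.1–3 mg/kg. Body temperature was recorded 60 min after drug administration and compared across doses.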

T1 sequence (O35433 whole entry): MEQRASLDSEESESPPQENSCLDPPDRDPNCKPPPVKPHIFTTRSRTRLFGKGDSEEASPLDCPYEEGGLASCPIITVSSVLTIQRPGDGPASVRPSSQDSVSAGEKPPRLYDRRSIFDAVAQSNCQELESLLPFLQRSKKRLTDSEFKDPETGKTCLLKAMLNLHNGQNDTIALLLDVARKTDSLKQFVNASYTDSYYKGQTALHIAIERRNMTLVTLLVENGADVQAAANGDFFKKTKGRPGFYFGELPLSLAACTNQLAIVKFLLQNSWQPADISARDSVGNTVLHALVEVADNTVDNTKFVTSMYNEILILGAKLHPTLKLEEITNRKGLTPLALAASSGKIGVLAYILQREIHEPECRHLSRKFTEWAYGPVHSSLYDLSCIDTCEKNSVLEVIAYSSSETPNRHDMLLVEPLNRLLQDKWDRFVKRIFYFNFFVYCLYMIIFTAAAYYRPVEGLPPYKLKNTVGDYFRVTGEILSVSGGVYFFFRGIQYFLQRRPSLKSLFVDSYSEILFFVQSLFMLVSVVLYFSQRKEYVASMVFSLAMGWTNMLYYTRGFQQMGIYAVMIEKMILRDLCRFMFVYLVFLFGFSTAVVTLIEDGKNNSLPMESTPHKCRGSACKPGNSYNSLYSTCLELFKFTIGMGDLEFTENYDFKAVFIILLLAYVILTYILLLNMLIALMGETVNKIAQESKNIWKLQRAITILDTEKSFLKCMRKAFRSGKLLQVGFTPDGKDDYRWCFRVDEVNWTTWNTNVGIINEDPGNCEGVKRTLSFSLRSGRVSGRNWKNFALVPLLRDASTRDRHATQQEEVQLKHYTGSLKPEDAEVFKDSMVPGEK
T2 sequence (Q8NER1 whole entry): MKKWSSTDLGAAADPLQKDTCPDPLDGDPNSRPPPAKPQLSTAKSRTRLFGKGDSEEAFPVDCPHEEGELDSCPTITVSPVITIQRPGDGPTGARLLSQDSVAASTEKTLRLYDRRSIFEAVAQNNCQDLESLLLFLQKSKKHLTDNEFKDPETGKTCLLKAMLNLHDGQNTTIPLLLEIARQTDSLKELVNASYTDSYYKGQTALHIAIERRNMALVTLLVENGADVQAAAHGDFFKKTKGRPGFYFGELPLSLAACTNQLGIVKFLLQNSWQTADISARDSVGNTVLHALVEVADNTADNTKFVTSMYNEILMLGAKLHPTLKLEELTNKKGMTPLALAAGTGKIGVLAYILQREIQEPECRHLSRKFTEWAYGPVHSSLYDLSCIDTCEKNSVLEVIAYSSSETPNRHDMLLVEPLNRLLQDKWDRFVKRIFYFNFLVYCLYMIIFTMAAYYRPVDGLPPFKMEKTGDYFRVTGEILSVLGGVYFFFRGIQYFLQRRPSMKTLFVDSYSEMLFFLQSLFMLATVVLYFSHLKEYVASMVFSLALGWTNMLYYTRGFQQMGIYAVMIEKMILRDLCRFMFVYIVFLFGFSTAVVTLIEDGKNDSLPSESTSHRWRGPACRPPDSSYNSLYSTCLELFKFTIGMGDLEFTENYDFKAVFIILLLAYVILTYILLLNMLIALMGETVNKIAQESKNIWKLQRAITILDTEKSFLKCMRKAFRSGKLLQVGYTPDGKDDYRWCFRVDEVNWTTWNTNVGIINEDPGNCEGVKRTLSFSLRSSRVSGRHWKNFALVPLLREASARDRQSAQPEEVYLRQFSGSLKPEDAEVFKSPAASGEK

SMILES	Kp [1]	IC50 [3] [nM]	IC50 [4] [nM]	further results
Nc1nc2c(Oc3cc(-c4ccc(C(F)(F)F)nc4N[C@@H]4CCOC4)ncn3)cccc2[nH]c1=O	0.09	1.1	0.8	inhibition in vivo at 3 mg/kg (Rattus norvegicus [2]): 30%; concentration at 1 h [5]: 32.8 ng/mL
CC(Nc1nc(Oc2cccc3[nH]c(=O)c(N)nc23)cc(-c2ccc(C(F)(F)F)cc2)n1)c1ccccn1 (configuration not stated)	0.04	2.8	5.7	Drug uptake (Blood [6]): 241.9 ng/mL; inhibition in vivo at 10 mg/kg (Rattus norvegicus [7]): 94%; concentration at 1 h [8]: 267 ng/mL; Activity (Rattus norvegicus [9]): 0.5 °C
Nc1nc(Oc2cccc3[nH]c(=O)c(N)nc23)cc(-c2ccc(C(F)(F)F)cc2N)n1	0.04	34.5	61.9	
Nc1nc2c(Oc3cc(-c4ccc(C(F)(F)F)cc4NC(=O)c4ccccn4)ncn3)cccc2[nH]c1=O	0.21	0.7	0.7	
Nc1nc2c(Oc3cc(-c4ccc(C(F)(F)F)cc4NC(=O)c4ccncc4)ncn3)cccc2[nH]c1=O	0.07	3.3	2.1	inhibition in vivo at 10 mg/kg (Rattus norvegicus [7]): 50%; concentration at 1 h [8]: 0.82 ng/mL
CC(=O)Nc1nc2c(Oc3cc(-c4ccc(C(F)(F)F)cc4)nc(N)n3)cccc2s1	0.44			
CC(=O)Nc1nc2c(Oc3cc(-c4ccc(C(F)(F)F)cc4NC(=O)NC(C)(C)C)ncn3)cccc2s1	0.19	2.4	6	
CC(=O)Nc1nc2c(Oc3cc(-c4ccc(C(F)(F)F)cc4N)ncn3)cccc2s1	0.93	15.9	3.6	
Nc1nc(C(F)(F)F)ccc1-c1cc(Oc2cccc3[nH]c(=O)c(N)nc23)ncn1	0.11	0.8	2.7	Drug uptake (Blood [6]): 1129.62 ng/mL; inhibition in vivo at 3 mg/kg (Rattus norvegicus [2]): 100%; concentration at 1 h [5]: 252 ng/mL; Activity (Rattus norvegicus [9]): 1.1 °C
CC(C)CN1CCCCC1CNc1nc(C(F)(F)F)ccc1-c1cc(Oc2cccc3[nH]c(=O)c(N)nc23)ncn1 (configuration not stated)	0.25	0.9	1.7	
CC(O)CCNc1nc(Oc2cccc3[nH]c(=O)c(N)nc23)cc(-c2ccc(C(F)(F)F)cc2)n1 (configuration not stated)	0.03	16.1	8.7	inhibition in vivo at 10 mg/kg (Rattus norvegicus [7]): 72%; concentration at 1 h [8]: 494 ng/mL
COC[C@H](C)Nc1nc(Oc2cccc3[nH]c(=O)c(N)nc23)cc(-c2ccc(C(F)(F)F)cc2)n1	0.19	0.8	1	
Nc1nc2c(Oc3cc(-c4ccc(C(F)(F)F)cc4)ncn3)cccc2[nH]c1=O	0.4			
COCCNc1nc(C(F)(F)F)ccc1-c1cc(Oc2cccc3[nH]c(=O)c(N)nc23)ncn1	0.04	0.7	1.3	inhibition in vivo at 1 mg/kg (Rattus norvegicus [10]): 100%; Drug uptake (Blood [11]): 25.35 ng/mL; concentration at 1 h [12]: 19 ng/mL; Activity (Rattus norvegicus [13]): 0.6 °C
CC(C)(C)NC(=O)Nc1cc(C(F)(F)F)ccc1-c1cc(Oc2cccc3[nH]c(=O)c(N)nc23)ncn1	0.04	4.1	5.2	inhibition in vivo at 10 mg/kg (Rattus norvegicus [7]): 43%; concentration at 1 h [8]: 196 ng/mL
COCCNc1nc(Oc2cccc3[nH]c(=O)c(N)nc23)cc(-c2ccc(C(F)(F)F)cc2N)n1	0.1	4.3	5.9	inhibition in vivo at 10 mg/kg (Rattus norvegicus [7]): 71%; concentration at 1 h [8]: 298 ng/mL
COC[C@H](C)Nc1nc(Oc2cccc3[nH]c(=O)c(N)nc23)cc(-c2ccc(C(F)(F)F)cc2N)n1	0.07	3.8	2.7	Drug uptake (Blood [6]): 289.24 ng/mL; inhibition in vivo at 10 mg/kg (Rattus norvegicus [7]): 95%; concentration at 1 h [8]: 342 ng/mL; Activity (Rattus norvegicus [9]): 1.2 °C
COC[C@@H](C)Nc1nc(Oc2cccc3[nH]c(=O)c(N)nc23)cc(-c2ccc(C(F)(F)F)cc2)n1	0.15	0.3	0.3	
COCCNc1nc(Oc2cccc3[nH]c(=O)c(N)nc23)cc(-c2ccc(C(F)(F)F)cc2)n1	0.05	0.6	0.8	concentration at 1 h [14]: 24.9 ng/mL; inhibition in vivo at 1 mg/kg (Rattus norvegicus [10]): 100%; inhibition in vivo at 0.3 mg/kg (Rattus norvegicus [15]): 93%; Activity (Rattus norvegicus [16]): 0.7 °C; Drug uptake (Blood [17]): 100.29 ng/mL
Nc1nc(Oc2cccc3[nH]c(=O)c(N)nc23)cc(-c2ccc(C(F)(F)F)cc2)n1	0.07	3.7	2.6	
CC(=O)Nc1nc2c(Oc3cc(-c4ccc(C(F)(F)F)cc4)ncn3)cccc2s1 [AMG-517]				IC50 [18]: 0.6 nM; IC50 [19]: 0.8 nM; EC50 (Rattus norvegicus [20]): 0.33 mg/kg; Activity (Rattus norvegicus [21]): Active
COC[C@H](C)Nc1nc(Oc2cccc3[nH]c(=O)c(N)nc23)cc(-c2ccc(C(F)(F)F)nc2N)n1	0.04	4.4	6.4	inhibition in vivo at 10 mg/kg (Rattus norvegicus [7]): 23%; concentration at 1 h [8]: 5.48 ng/mL
CC(C)(C)CN1CCCCC1CNc1nc(Oc2cccc3[nH]c(=O)c(N)nc23)cc(-c2ccc(C(F)(F)F)cc2)n1 (configuration not stated)	0.24	2	2.1	
Nc1nc2c(Oc3cc(-c4ccc(C(F)(F)F)nc4NCCN4CCOCC4)ncn3)cccc2[nH]c1=O	0.04	2.2	18.8	inhibition in vivo at 3 mg/kg (Rattus norvegicus [2]): 60%; concentration at 1 h [5]: 67.1 ng/mL
Nc1cc(C(F)(F)F)ccc1-c1cc(Oc2cccc3[nH]c(=O)c(N)nc23)ncn1	0.23	1.5	3.9	
